# HIV Env fusion: inhibitors of HIV Env-mediated cell fusion | inhibition, % at 12.3 µM | actives 1.1% (n = 360,000) | HeLa-JRFL Env/CEM21 cell fusion, luciferase | AID 651610;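 active = mean replicate inhibition score of at least 50 and every replicate individually at or above 50; inconclusive = only one of the two criteria met; inactive = mean below 50 and not all replicates reaching 50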;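 also: 0% = plate neutral controls and 100% = maraviroc near 300 nM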
# PvdQ acylase: blocks Pseudomonas aeruginosa PvdQ acylase activity. purified PvdQ acylase, fluorescence plate reader. inhibition, % at 10 µM. actives 0.063% (n = 340,000); in the data active = inhibition above about 30%, passing the limit was not always enough; inconclusive = no clear call, values can overlap the other calls;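 also: 0% = vehicle neutral wells and 100% = reference inhibitor wells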
# FN deposition inh: fibronectin deposition inhibition; actives 0.086% (n = 350,000); AID 743247; AH1F fibroblasts, Alexa488-fibronectin deposition fluorescence, overnight; inhibition, % at 12.6 µM;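 active = mean inhibition across replicates of 30% or more, regardless of how many single replicates reach that level; inconclusive = mean under 30% yet at least half of replicates reach 30%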;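 also: positive control wells lacked labelled fibronectin entirely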
#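 Assay system: AH1F fibroblasts / Quantity: 10000 cells per well / Medium: DMEM plus 2% serum, read in PBS / Reagent: labelled fibronectin 24 nM / Dosing: single dose, pinned / Times: 1 h cell attachment, overnight exposure to compound and label / Signal: fluorescence, ex 485 nm, em 525 nm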
# ERp5 block: ERp5 (human) disulfide isomerase inhibition | Q15084 | inhibition, % at 9.99 µM | ERp5 insulin aggregation, absorbance 650 nm, 90 min | actives 0.05% (n = 350,000);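 active = mean replicate inhibition above about 25%, with every replicate also reaching it, limit read from the data, passing the limit was not always enough; inconclusive = only one of those two criteria met; inactive = neither criterion met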
# PDI inh: PDI (human) enzyme inhibition. P07237. PDI insulin aggregation turbidity, A650, 90 min. inhibition, % at 10 µM. actives 0.052% (n = 350,000);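 active = mean inhibition across replicates of 30% or more, whatever share of single replicates reach that level; inconclusive = mean inhibition below 30% while every single replicate reaches 30%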
# Target sequence (P07237 whole entry, looked up): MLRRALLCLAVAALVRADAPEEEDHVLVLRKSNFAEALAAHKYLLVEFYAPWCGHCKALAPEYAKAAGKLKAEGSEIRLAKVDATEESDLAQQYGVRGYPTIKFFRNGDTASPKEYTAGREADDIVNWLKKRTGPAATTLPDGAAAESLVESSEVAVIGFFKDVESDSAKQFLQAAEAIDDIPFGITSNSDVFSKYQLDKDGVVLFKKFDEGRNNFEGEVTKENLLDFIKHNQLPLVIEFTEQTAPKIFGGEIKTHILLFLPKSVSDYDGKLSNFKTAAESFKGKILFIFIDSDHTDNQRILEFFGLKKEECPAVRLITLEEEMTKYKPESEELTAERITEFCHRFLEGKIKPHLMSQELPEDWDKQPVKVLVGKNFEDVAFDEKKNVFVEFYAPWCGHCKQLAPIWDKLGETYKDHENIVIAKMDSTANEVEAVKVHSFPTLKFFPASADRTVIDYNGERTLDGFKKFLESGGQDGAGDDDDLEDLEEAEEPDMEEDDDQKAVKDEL
# Ecoli rRNA inh: inhibitors of bacterial rRNA selective over humanized ribosomes; E. coli WT GFP vs humanized-ribosome RFP mutants, fluorescence, 24 h; stronger effect = lower value; DMSO median 0, no signal -100; GFP signal change (wild-type ribosome), % (concentration not given with the values); actives 1.6% (n = 350,000); AID 720706;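 active = significant combined selectivity score with lowered wild-type GFP, culture density cut under 30%, mutant RFP and density less affected; inactive = any of these conditions unmet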
# AID977621: growth inhibition of wild-type GFP E. coli, dose response, H69 mutant RFP, cherry-pick; E. coli wild-type GFP strain growth, fluorescence, 24 h; shares compounds with Ecoli rRNA inh; activity change, negative = inhibition at 50 µM; AID 977621; 1,900 tested, under 10 active;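 active = Wild-type ribosome reporter drop at least double the humanized mutant ribosome reporter drop, growth loss under a set limit; inconclusive = no clear call, values can overlap the other calls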;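 also: wild-type GFP and H69 mutant RFP strains grown together 50/50 in each well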
# AID977628: growth of wild-type and h24-humanized E. coli strains – h24 mutant RFP vs wild-type GFP, cherry-pick, dose response | 1,900 tested, under 10 active | shares compounds with Ecoli rRNA inh | E. coli WT GFP strain growth, fluorescence, 24 h | activity change, negative = inhibition at 50 µM;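 active = compound lowering the normal-ribosome reporter at least twice as much as the humanized-ribosome reporter, growth loss under a set limit; inconclusive = no clear call, values can overlap the other calls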;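 also: wild-type GFP and h24 humanized RFP strains co-cultured 1 to 1 per well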
# Numbers without * were called inactive; ? = inconclusive; / = not tested or not shown; [ ] = another dose, or the depositor's remark. The list is not random: actives were taken first. Their share in the collection is about 2.2%.
SMILES,HIV Env fusion,PvdQ acylase,FN deposition inh,ERp5 block,PDI inh,Ecoli rRNA inh,AID977621,AID977628
COc1ccc(CNc2ncnc3c2[nH]c2cc(OC)c(OC)cc23)cc1,-10.4,-13.0,1.3,-2.4,-4.1,-58.5,/,/
CC(C)(C)c1ccc(C(CC(=O)O)NC(=O)Cc2ccc(Cl)cc2)cc1 (stereo unspecified),4.7,-4.4,3.8,-1.1,0.0,-23.9*,-15,?
CN(C)S(=O)(=O)c1cccc(C(=O)OCC(=O)c2ccc3c(c2)NC(=O)CO3)c1,/,-5.9,/,0.9,3.0,-26.5*,-9.32,-9.2
CCOc1ccc2nc(NC(=O)CSc3nc(SC)ns3)sc2c1,/,4.2,/,13.2,-6.3,-24.0*,-8.89,/
COCCCn1c(C)cc(C(=O)COC(=O)CCc2nc3ccccc3c(=O)[nH]2)c1C,8.4,/,-0.1,-6.0,/,-27.3*,-14.9,/
CC(=O)c1cccc(NC(=O)COC(=O)CCC(=O)c2ccc(F)cc2)c1,/,-7.7,-12.6,-0.9,6.1,-17.1*,-1.82,/
CCCCn1c(NC(=O)c2ccccc2Cl)c(C#N)c2nc3ccccc3nc21,-7.2,-4.8,-5.1,/,10.1,/,/,/
CN(C)C(CNC(=O)c1ccc([N+](=O)[O-])cc1Cl)c1ccco1 (stereo unspecified),-6.2,-7.8,4.6,-2.5,5.5,1.1,/,/
C[C@@H]1CN([C@H](C)CO)C(=O)c2cc(NC(=O)Nc3ccccc3)ccc2O[C@@H](C)CCCCO[C@@H]1CN(C)Cc1ccc(Cl)c(Cl)c1,19.4[16.7 µM],/,3.9,-5.6,/,-4.2,/,/
Cc1ccc(CC2CC(=O)N(c3cc(C)on3)C2=O)cc1 (stereo unspecified),-6.8,3.9,-0.8,1.2,13.1,11.7,/,/
Cc1ccc(S(=O)(=O)N2CCOCC2)cc1NC(=O)COc1ccc(-c2nnco2)cc1,12.5,3.5,/,2.8,24.0,-19.2*,-16.1,?
O=C(COc1ccc(-n2cnnn2)cc1)Nc1ccc(F)cc1,-1.9,-6.6,-25.2,0.1,-35.6,/,/,/
Cc1ccnc(NS(=O)(=O)c2ccc(NC(=O)c3ccc4c(c3)OCCO4)cc2)n1,2.0,11.1,9.1,2.7,4.5,-22.6*,-11.2,-12.1
CC1(C)CC2CC(C)(CN2c2ncnc3ccccc23)C1 (stereo unspecified),/,-4.9,/,4.7,4.4,-27.1*,-0.471,?
O=C(CCCn1c(=S)[nH]c2ccsc2c1=O)Nc1ccc2c(c1)OCCO2,-2.1,-2.8,-5.3,4.4,4.9,-20.7*,-10.6,/
O=C(CN1CCOCC1)NCC[C@@H]1CC[C@@H](NC(=O)Cc2ccccn2)[C@@H](CO)O1,12.5[16.7 µM],/,3.6,0.5,/,3.2,/,/
Cn1c(=O)n(C)c2cc([N+](=O)[O-])c(N3CCN(C(=O)c4cccc(F)c4)CC3)cc21,30.2,-11.3,/,-12.2,-9.3,-18.0*,-11.5,?
COc1cccc(CN(C)C(=O)C23CC4CC(CC(NC(C)=O)(C4)C2)C3)c1OC,-8.9,-14.3,-2.3,0.4,6.4,1.7,/,/
CCCC(=O)Nc1ccc2c(c1)OC[C@@H](C)N(C(=O)c1ccccc1F)C[C@H](C)[C@H](OC)CN(C)C2=O,/,/,-3.0,/,/,-2.6,/,/
Cc1ccc(C(=O)NCc2ccccc2)c(F)c1F,-16.4,-6.8,-1.4,6.0,0.4,-18.3*,-10.1,3.65
COc1ccc(S(=O)(=O)N(C)C[C@H]2Oc3ccc(NS(=O)(=O)c4ccc(F)cc4)cc3CC(=O)N([C@@H](C)CO)C[C@H]2C)cc1,1.4[16.7 µM],/,/,-0.3,/,0.5,/,/
C[C@@H]1CCCCO[C@@H](CN(C)CC2CC2)[C@H](C)CN([C@@H](C)CO)C(=O)c2cc(NC(=O)Nc3cccc4ccccc34)ccc2O1,-5.7[16.7 µM],/,/,/,/,-0.1,/,/
O=C(C[n+]1ccc(Cc2ccccc2)cc1)Nc1ccc([N+](=O)[O-])cc1Cl,-8.5,-12.9,-8.1,2.8,-2.1,-30.5*,-6.45,-6.85
CCN1C[C@@H]2[C@@H]3C(=O)N(Cc4ccccc4)C(=O)[C@@H]3[C@](Cc3ccccc3)(C1=O)N2C(=O)c1ccc(C(C)(C)C)cc1,3.8,-5.2,-0.6,-1.4,4.4,3.7,/,/
Cc1noc(C)c1S(=O)(=O)Nc1ccc2c(c1)C(=O)N([C@H](C)CO)C[C@H](C)[C@@H](CN(C)S(C)(=O)=O)OCCCC[C@@H](C)O2,-3.5[16.7 µM],/,/,2.3,/,-0.2,/,/
SMILES,HIV Env fusion,PvdQ acylase,FN deposition inh,ERp5 block,PDI inh,Ecoli rRNA inh,AID977621,AID977628
Cc1ccccc1COc1ccc(-c2nn[nH]n2)cc1,-8.9,-19.8,-8.3,-0.7,-8.9,-25.4*,?,/
c1ccc(-c2nc(-c3cccnc3)cs2)cc1,-16.9,-9.6,-4.2,-0.4,-0.7,-23.8*,?,/
CC(=O)c1c(C)nn(CC(O)COc2ccc3c(c2)CCC3)c1C (stereo unspecified),/,9.4,/,-2.2,2.6,-21.9*,-15.9,/
O=C1c2cccc3cccc(c23)C(=O)N1CCCn1ccnc1,-13.2,/,0.8,5.1,-2.1,-21.3*,-15.1,?
O=C(c1cccc2c1-c1ccccc1C2)N1CCCCC1,-0.6,-0.8,6.8,3.1,-11.9,-21.9*,-11,?
COCc1ccc(C(=O)N2CCCC(C(=O)c3ccc(Cl)cc3C)C2)o1 (stereo unspecified),4.8,2.4,5.3,3.7,10.6,-25.9*,-1.04,-8.78
COc1ccccc1NC(=O)CCc1c(C)nc2c(-c3ccc(F)cc3)c(C)nn2c1C,?,-8.0,-1.0,-4.0,1.6,14.6,/,/
Cc1cccc(-n2cnc3cc([N+](=O)[O-])ccc32)c1,-84.2,-6.6,6.2,3.6,6.5,-16.1*,-14.6,-14.9
CO[C@H]1CN(C)C(=O)c2ccc(NS(=O)(=O)c3ccccc3C)cc2OC[C@H](C)NC[C@@H]1C,/,/,-3.5,/,/,0.5,/,/
O=C(O)CC(CC(=O)Nc1ccc(Oc2ccccc2)cc1)c1ccccc1 (stereo unspecified),3.2,-16.7,-0.8,7.1,-2.3,-26.9*,-18.8,-22.5
COc1ccc(-c2ccccc2)cc1NC(=O)c1ccncc1,10.0,-5.1,2.7,5.0,-7.2,-31.3*,-20.9,/
CN(C)C(=O)C[C@H]1C=C[C@H](NC(=O)NC2CCCCC2)[C@@H](CO)O1,-1.1[16.7 µM],/,/,-1.0,/,2.9,/,/
CCOC(=O)Cc1csc(SCC(=O)Nc2cc(C)ccc2OC)n1,5.7,3.4,2.6,1.1,0.6,-24.1*,/,?
C[C@@H]1CCCCO[C@H](CN(C)C(=O)CCCN(C)C)[C@H](C)CN([C@H](C)CO)C(=O)c2cc(NC(=O)Nc3cccc4ccccc34)ccc2O1,16.7[16.7 µM],/,/,-1.2,/,2.0,/,?
Nc1ncnc2c1ncn2[C@@H]1O[C@H](CO)[C@@H](O)[C@@H]1O,/,-6.5,8.5,2.2,7.6,5.5,/,/
C/C=C/c1ccc([C@H]2[C@H](CO)N(C(=O)c3cnccn3)C23CN(C(=O)CC)C3)cc1,/,/,/,3.4,/,2.6,/,/
Cc1noc(C)c1NC(=O)Nc1ccc2c(c1)C(=O)N([C@H](C)CO)C[C@@H](C)[C@H](CN(C)C(=O)Nc1ccc(C(F)(F)F)cc1)O2,/,/,/,-1.4,/,2.2,/,/
COc1ccc(S(=O)(=O)Nc2cccc3c2O[C@H](CN(C)S(=O)(=O)c2ccc(F)cc2)[C@H](C)CN([C@@H](C)CO)C3=O)cc1,11.7[16.7 µM],/,/,-1.5,/,2.1,/,/

# Source: PubChem
